Drawing on ChEMBL document CHEMBL4130355, “Development of a series of novel 4-anlinoquinazoline derivatives possessing quinazoline skeleton: Design, synthesis, EGFR kinase inhibitory efficacy, and evaluation of anticancer activities in vitro” (Eur J Med Chem, 2017), this text covers Activity, IC50 and inhibition for one compound.

In assay [1] the test system is HepG2. The assay can be described thus: Antiproliferative activity against human HepG2 cells at 100 uM after 24 hrs by MTT assay realtive to control. The class given is functional. In outline: (§1)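 MTT assay in triplicate wells. Cells (2 × 10^3/well) were attached 24 h, then treated at 0.1, 1, 10, 50 or 100 µM for 24, 48 or 72 h. MTT added for 4 h, SDS solubilisation, absorbance at 570/650 nm. Inhibition = 1 − (OD treated − blank)/(OD control − blank). Reported as mean ± SD of three independent experiments.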
Background: Tetrazolium dyes change colour on reduction, which living cells bring about.

Assay [2] has as its system HepG2. The assay can be described thus: Antiproliferative activity against human HepG2 cells at 100 uM after 48 hrs by MTT assay realtive to control. It counts as functional. In outline: as §1
Assay [3] has as its system HepG2. The assay can be described thus: Antiproliferative activity against human HepG2 cells after 48 hrs by MTT assay. It counts as functional, cell-based. The conditions noted are these: HepG2, 48 h. The procedure, abridged:
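MTT read-out. Cells seeded at 2 × 10^3/well, attached 24 h at 37 °C in 5% CO2, then exposed to 0.1–100 µM for 24, 48 or 72 h. MTT for 4 h, formazan dissolved in 10% SDS/NH4Cl for 10 h, absorbance at 570 nm corrected at 650 nm. % inhibition computed against untreated and blank wells. IC50 is the mean of at least three independent experiments.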

Assay [4] concerns HepG2. The assay can be described thus: Cytotoxicity against human HepG2 cells at 5 uM after 48 hrs by LDH release assay (reference value: 100%). It counts as functional. In outline: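 HepG2 seeded at 1.0 × 10^5 cells/well, grown 24 h at 37 °C in 5% CO2, then dosed for 48 h. LDH in supernatant read on plate reader per kit. Maximal release (100% cytotoxicity) came from lysis with 2% (V/V) lysate for 1 h at 37 °C; medium-only cells served as natural release. Triplicate, three independent runs.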
(In general: Release of lactate dehydrogenase indicates damage to the cell membrane.)

Assay [5] relates to HepG2. The assay can be described thus: Cell cycle arrest in human HepG2 assessed as accumulation at S phase after 48 hrs by propidium iodide-staining based flow cytometry. The class given is functional. The procedure, abridged: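 HepG2 cells at 5.0 × 10^5/well were grown 24 h, then treated at 0, 2.5, 5.0 or 10.0 µM for 48 h alongside medium-only wells. Cells fixed in 70% ice-cold ethanol for ≥24 h, treated with RNase A at 37 °C for 30 min, then stained with propidium iodide for 30 min at 4 °C in the dark. DNA content read by flow cytometry. Average of at least three experiments.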
A general note: Flow cytometry measures light scatter and fluorescence of single cells or particles in a stream.

Assay [6] deals with HepG2. The assay can be described thus: Induction of apoptosis in human HepG2 cells assessed as late apoptotic cells at 5 uM after 48 hrs by Annexin V-FITC/propidium iodide double staining-based flow cytometry (reference value: 4.3%). It counts as functional.
In assay [7] the test system is HepG2. The assay can be described thus: Induction of apoptosis in human HepG2 cells assessed as intracellular free Ca2+ levels at 5 uM after 48 hrs by FL1 channel/FACS analysis (reference value: 14.2%). The class given is functional. In outline:
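HepG2 seeded at 5.0 × 10^5 cells/mL, 24 h at 37 °C in 5% CO2, then treated 48 h (2.5–20 µM). Harvested cells were washed in ice-cold PBS and loaded with 4 µM Fluo-3/AM for 30 min. After trypsinizing, they were washed twice and resuspended in HEPES, and fluorescence was measured in the FL-1 channel by flow cytometry. Values are averages of at least three independent experiments.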

Assay [8] has as its target Epidermal growth factor receptor (Homo sapiens, UniProt P00533). The conditions noted are these: HEK293, at 1 µM.

Chain of Epidermal growth factor receptor (P00533 whole entry): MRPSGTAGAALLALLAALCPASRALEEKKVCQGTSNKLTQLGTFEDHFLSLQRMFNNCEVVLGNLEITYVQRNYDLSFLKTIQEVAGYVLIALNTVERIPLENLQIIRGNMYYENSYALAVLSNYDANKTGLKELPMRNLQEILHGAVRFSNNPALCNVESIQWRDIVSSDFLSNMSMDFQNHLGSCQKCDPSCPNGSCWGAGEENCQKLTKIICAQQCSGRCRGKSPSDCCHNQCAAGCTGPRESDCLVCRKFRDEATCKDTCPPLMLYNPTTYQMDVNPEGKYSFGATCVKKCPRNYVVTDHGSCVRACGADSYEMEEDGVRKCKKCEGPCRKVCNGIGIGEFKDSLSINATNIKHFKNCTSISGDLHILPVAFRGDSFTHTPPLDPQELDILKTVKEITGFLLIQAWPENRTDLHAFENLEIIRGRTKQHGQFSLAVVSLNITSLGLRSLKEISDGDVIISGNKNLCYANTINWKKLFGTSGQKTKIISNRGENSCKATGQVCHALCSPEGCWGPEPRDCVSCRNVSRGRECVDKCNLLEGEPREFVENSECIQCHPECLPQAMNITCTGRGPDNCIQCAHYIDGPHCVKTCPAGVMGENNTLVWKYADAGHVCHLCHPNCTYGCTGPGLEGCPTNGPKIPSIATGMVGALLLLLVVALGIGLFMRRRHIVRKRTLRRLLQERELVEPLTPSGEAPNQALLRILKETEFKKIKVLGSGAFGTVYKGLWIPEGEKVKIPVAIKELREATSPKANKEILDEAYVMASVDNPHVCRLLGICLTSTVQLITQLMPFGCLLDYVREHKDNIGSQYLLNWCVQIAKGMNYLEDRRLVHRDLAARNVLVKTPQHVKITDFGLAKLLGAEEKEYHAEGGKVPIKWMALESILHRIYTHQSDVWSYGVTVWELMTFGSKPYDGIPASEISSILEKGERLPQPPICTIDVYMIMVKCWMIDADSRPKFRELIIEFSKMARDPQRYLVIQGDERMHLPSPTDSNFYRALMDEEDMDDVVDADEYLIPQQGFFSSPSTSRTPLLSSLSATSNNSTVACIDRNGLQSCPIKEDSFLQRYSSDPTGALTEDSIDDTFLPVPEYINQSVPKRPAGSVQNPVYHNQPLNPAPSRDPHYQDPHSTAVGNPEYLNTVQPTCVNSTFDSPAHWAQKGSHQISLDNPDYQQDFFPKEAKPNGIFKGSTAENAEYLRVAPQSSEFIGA

In the case of `COc1cc2c(Nc3ccc(C#N)cc3)ncnc2cc1OCCCN1CCC(c2ccccc2)CC1`, the Activity was 101% in assay [1]; 102% in assay [2]; 50.11% in assay [4]; “Dose-dependent effect” in assay [5]; 2% in assay [6]; 43.2% in assay [7]. Besides, in assay [3], the IC50 (in general, the midpoint of a concentration-inhibition curve) is 9.56 µM. Further, the inhibition (commonly the drop in the measured response relative to a control, in per cent) in assay [8] was 94.3%.
